Measured values reported in ChEMBL document CHEMBL4811251 (Eur J Med Chem, 2021).
Activity calls are given as the source filed them. The calls are words filed in the database; no cut-off is given here.

Key:
MV4-11 = test: Antiproliferative activity against human MV4-11 cells assessed as growth inhibition after 72 hrs by resazurin assay; type: functional
Summary of the method: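 MV4-11 cells kept at 37 °C with 5% CO2 in ATCC-recommended medium plus 10% FBS. In-house resazurin viability assay after 72 h exposure. GI50 reported as mean ± standard deviation from at least two replicates.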

CDK8/Cyclin C = CDK8/Cyclin C (Homo sapiens, UniProt P49336); test: Inhibition of CDK8/Cyclin C (unknown origin) using RBER-CHKtide as substrate in presence of [33P]gammaATP incubated for 60 mins by microplate scintillation counter analysis
[1] = Cmax in Sprague-Dawley rat at 5 mg/kg, iv measured upto 24 hrs by LC/MS/MS analysis; type: ADME, organism-based; set-up: route intravenous, dose 5 mg/kg, time <=24; conditions: in vivo
[2] = Tmax in Sprague-Dawley rat at 20 mg/kg, po measured upto 24 hrs by LC/MS/MS analysis; type: ADME, organism-based; conditions: in vivo
[3] = Half life in BALB/c mouse at 10 mg/kg, po measured upto 24 hrs by LC/MS/MS analysis; type: ADME, organism-based; conditions: in vivo
[4] = Tmax in Sprague-Dawley rat at 5 mg/kg, iv measured upto 24 hrs by LC/MS/MS analysis; type: ADME, organism-based; conditions: in vivo
[5] = AUC in Sprague-Dawley rat at 5 mg/kg, iv measured upto 24 hrs by LC/MS/MS analysis; type: ADME, organism-based; set-up: route intravenous, dose 5 mg/kg, time <=24; conditions: in vivo
[6] = Cmax in BALB/c mouse at 2 mg/kg, iv measured upto 24 hrs by LC/MS/MS analysis; type: ADME, organism-based; set-up: route intravenous, dose 2 mg/kg, time <=24; conditions: in vivo
[7] = AUC in BALB/c mouse at 10 mg/kg, po measured upto 24 hrs by LC/MS/MS analysis; type: ADME, organism-based; set-up: route oral, dose 10 mg/kg, time <=24; conditions: in vivo
[8] = Clearance in Sprague-Dawley rat at 5 mg/kg, iv measured upto 24 hrs by LC/MS/MS analysis; type: ADME, organism-based; conditions: in vivo
[9] = Half life in Sprague-Dawley rat at 20 mg/kg, po measured upto 24 hrs by LC/MS/MS analysis; type: ADME, organism-based; conditions: in vivo
[10] = Clearance in BALB/c mouse at 2 mg/kg, iv measured upto 24 hrs by LC/MS/MS analysis; type: ADME, organism-based; conditions: in vivo
[11] = Volume of distribution at steady state in BALB/c mouse at 2 mg/kg, iv measured upto 24 hrs by LC/MS/MS analysis; type: ADME, organism-based; conditions: in vivo, read-out: Vdss
[12] = Cmax in Sprague-Dawley rat at 20 mg/kg, po measured upto 24 hrs by LC/MS/MS analysis; type: ADME, organism-based; set-up: route oral, dose 20 mg/kg, time <=24; conditions: in vivo
[13] = Volume of distribution at steady state in Sprague-Dawley rat at 5 mg/kg, iv measured upto 24 hrs by LC/MS/MS analysis; type: ADME, organism-based; conditions: in vivo, read-out: Vdss
[14] = AUC in Sprague-Dawley rat at 20 mg/kg, po measured upto 24 hrs by LC/MS/MS analysis; type: ADME, organism-based; set-up: route oral, dose 20 mg/kg, time <=24; conditions: in vivo
[15] = AUC in BALB/c mouse at 2 mg/kg, iv measured upto 24 hrs by LC/MS/MS analysis; type: ADME, organism-based; set-up: route intravenous, dose 2 mg/kg, time <=24; conditions: in vivo
[16] = Half life in Sprague-Dawley rat at 5 mg/kg, iv measured upto 24 hrs by LC/MS/MS analysis; type: ADME, organism-based; conditions: in vivo
[17] = Oral bioavailability in Sprague-Dawley rat at 20 mg/kg measured upto 24 hrs by LC/MS/MS analysis; type: ADME, organism-based; conditions: in vivo
[18] = Tmax in BALB/c mouse at 2 mg/kg, iv measured upto 24 hrs by LC/MS/MS analysis; type: ADME, organism-based; conditions: in vivo
[19] = Cmax in BALB/c mouse at 10 mg/kg, po measured upto 24 hrs by LC/MS/MS analysis; type: ADME, organism-based; set-up: route oral, dose 10 mg/kg, time <=24; conditions: in vivo
[20] = Tmax in BALB/c mouse at 10 mg/kg, po measured upto 24 hrs by LC/MS/MS analysis; type: ADME, organism-based; conditions: in vivo
[21] = Half life in BALB/c mouse at 2 mg/kg, iv measured upto 24 hrs by LC/MS/MS analysis; type: ADME, organism-based; conditions: in vivo
[22] = Oral bioavailability in BALB/c mouse at 10 mg/kg measured upto 24 hrs by LC/MS/MS analysis; type: ADME, organism-based; conditions: in vivo
[23] = target: Cyclin-dependent kinase 1/cyclin B1 (Homo sapiens) (UniProt P06493+P14635); test: Inhibition of CDK1/Cyclin B (unknown origin) assessed as residual activity at 1 uM relative to control; type: protein-complex assay
[24] = target: Protein kinase C theta (Homo sapiens) (UniProt Q04759); test: Inhibition of PKC theta (unknown origin) assessed as residual activity at 1 uM relative to control
[25] = target: Glycogen synthase kinase-3 alpha (Homo sapiens) (UniProt P49840); test: Inhibition of GSK3alpha (unknown origin) assessed as residual activity at 1 uM relative to control
[26] = target: Glycogen synthase kinase-3 beta (Homo sapiens) (UniProt P49841); test: Inhibition of GSK3beta (unknown origin) assessed as residual activity at 1 uM relative to control
[27] = target: CDK9/cyclin T1 (Homo sapiens) (UniProt O60563+P50750); test: Inhibition of CDK9/Cyclin T1 (unknown origin) assessed as residual activity at 1 uM relative to control; type: protein-complex assay

Sequence of CDK8/Cyclin C (P49336 whole entry): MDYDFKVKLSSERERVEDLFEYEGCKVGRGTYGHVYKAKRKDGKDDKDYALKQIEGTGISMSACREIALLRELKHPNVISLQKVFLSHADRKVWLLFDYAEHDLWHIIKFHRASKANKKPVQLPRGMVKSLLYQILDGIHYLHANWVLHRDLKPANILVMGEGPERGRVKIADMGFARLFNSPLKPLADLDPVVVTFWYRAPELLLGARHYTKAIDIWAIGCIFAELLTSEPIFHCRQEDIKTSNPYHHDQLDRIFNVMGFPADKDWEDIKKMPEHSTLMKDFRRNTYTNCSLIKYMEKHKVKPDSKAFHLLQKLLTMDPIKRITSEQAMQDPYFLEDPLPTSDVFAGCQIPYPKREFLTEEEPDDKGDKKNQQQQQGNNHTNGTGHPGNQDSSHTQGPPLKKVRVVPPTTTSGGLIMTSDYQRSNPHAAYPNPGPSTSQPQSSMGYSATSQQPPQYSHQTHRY
Sequence of CDK8/Cyclin C (P24863 whole entry, further chain): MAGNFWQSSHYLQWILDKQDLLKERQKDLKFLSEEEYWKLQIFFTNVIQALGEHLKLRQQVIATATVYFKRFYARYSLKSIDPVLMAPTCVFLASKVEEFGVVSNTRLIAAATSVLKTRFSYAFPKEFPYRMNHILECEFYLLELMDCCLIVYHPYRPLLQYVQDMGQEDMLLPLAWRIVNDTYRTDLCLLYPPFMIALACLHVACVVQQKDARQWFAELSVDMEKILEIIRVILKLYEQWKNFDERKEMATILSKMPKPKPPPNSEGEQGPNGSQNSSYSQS
Sequence of Protein kinase C theta (Homo sapiens) (Q04759 whole entry, looked up): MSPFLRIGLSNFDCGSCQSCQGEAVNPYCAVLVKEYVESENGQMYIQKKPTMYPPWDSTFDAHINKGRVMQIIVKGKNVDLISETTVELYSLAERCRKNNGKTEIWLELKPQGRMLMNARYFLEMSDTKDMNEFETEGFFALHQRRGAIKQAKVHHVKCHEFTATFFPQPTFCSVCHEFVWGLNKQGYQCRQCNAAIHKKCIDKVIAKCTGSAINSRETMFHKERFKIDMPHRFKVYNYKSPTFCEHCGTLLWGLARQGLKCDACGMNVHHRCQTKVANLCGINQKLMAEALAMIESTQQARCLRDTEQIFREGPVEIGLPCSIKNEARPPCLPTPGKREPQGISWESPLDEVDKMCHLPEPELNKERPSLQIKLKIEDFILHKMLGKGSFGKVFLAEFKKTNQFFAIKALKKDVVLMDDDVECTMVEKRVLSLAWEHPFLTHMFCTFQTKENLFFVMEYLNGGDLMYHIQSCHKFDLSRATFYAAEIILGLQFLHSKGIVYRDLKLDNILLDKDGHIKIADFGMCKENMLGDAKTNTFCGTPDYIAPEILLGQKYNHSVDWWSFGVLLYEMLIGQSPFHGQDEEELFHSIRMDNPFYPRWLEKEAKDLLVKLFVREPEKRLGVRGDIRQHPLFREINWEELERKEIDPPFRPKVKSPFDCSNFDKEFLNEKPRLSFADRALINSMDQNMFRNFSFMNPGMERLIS
Sequence of Glycogen synthase kinase-3 alpha (Homo sapiens) (P49840 2-483 limits assumed): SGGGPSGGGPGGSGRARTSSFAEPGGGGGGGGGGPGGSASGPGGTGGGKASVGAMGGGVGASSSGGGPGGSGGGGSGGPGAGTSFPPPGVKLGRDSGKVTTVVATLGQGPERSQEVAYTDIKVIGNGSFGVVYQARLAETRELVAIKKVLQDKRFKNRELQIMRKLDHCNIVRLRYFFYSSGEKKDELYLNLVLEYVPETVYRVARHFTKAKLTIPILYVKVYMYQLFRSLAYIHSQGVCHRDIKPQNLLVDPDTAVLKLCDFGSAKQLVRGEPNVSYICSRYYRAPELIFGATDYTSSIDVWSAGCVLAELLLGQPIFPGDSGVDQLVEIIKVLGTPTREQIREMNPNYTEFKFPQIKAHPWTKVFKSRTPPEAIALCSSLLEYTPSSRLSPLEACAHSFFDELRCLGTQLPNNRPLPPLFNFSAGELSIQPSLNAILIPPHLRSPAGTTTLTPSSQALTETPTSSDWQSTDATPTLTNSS
Sequence of Glycogen synthase kinase-3 beta (Homo sapiens) (P49841 whole entry, looked up): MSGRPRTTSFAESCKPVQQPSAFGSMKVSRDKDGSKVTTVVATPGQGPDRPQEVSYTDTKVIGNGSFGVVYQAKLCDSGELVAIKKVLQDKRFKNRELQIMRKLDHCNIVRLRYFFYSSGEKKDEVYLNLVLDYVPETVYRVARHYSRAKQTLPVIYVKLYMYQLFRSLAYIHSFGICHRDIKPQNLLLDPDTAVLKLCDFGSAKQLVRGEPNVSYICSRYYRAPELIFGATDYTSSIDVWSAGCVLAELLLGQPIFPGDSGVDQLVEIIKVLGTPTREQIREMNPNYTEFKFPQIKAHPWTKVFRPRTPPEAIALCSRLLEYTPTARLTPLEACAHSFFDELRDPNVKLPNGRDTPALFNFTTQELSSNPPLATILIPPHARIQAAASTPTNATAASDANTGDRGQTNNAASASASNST
Sequence of Cyclin-dependent kinase 1/cyclin B1 (Homo sapiens) (P06493 whole entry, looked up): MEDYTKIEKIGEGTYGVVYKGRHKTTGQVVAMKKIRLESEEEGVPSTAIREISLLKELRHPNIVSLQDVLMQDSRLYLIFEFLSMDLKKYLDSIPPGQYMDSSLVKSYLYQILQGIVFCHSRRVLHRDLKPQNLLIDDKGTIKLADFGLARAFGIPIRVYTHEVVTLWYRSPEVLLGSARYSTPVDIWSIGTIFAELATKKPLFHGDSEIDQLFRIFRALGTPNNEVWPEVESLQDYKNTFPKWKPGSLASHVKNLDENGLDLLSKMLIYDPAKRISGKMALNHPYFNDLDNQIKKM
Sequence of Cyclin-dependent kinase 1/cyclin B1 (Homo sapiens) (P14635 whole entry, looked up): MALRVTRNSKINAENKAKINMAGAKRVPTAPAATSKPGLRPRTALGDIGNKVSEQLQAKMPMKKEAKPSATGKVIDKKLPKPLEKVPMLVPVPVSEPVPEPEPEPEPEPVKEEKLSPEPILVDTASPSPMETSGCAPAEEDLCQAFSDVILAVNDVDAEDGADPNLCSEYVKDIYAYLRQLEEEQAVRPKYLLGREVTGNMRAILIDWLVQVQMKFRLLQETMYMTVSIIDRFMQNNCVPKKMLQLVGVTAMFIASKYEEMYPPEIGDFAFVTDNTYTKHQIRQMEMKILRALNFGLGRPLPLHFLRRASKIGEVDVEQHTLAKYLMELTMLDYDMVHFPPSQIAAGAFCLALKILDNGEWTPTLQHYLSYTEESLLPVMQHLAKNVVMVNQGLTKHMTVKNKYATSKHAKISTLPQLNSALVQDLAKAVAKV

CCOCOCc1ccc(-c2cncc(Cl)c2N2CCC3(CCNC3=O)CC2)o1
GI50 (MV4-11): 2970 nM | Ki (CDK8/Cyclin C): 36 nM

Cn1cccc1-c1cncc(Cl)c1N1CCC2(CCNC2=O)CC1
GI50 (MV4-11): 900 nM | Ki (CDK8/Cyclin C): 30 nM

Cc1ccc(-c2cncc(Cl)c2N2CCC3(CCNC3=O)CC2)s1
GI50 (MV4-11): 650 nM | Ki (CDK8/Cyclin C): 10 nM

CC(=O)c1sccc1-c1cncc(Cl)c1N1CCC2(CCNC2=O)CC1
GI50 (MV4-11): > 100000 nM | Ki (CDK8/Cyclin C): 4660 nM

O=Cc1ccc(-c2cncc(Cl)c2N2CCC3(CCNC3=O)CC2)o1
GI50 (MV4-11): 5190 nM | Ki (CDK8/Cyclin C): 82 nM

Cc1csc(-c2cncc(Cl)c2N2CCC3(CCNC3=O)CC2)c1
GI50 (MV4-11): 650 nM | Ki (CDK8/Cyclin C): 10 nM

O=C1NCCC12CCN(c1c(Cl)cncc1-c1cc[nH]c1)CC2
GI50 (MV4-11): 1050 nM | Ki (CDK8/Cyclin C): 14 nM

Nc1ncc(-c2cc3ccccc3s2)c(N2CCC3(CCNC3=O)CC2)c1Cl
Cmax [1]: 11.1 µM | Tmax [2]: 5 h | half-life [3]: 1.67 h | Tmax [4]: 9 min | AUC at 24 h [5]: 18.4 µM·h | Cmax [6]: 4.96 µM | AUC at 24 h [7]: 3.4 µM·h | clearance [8]: 13.2 mL/min/kg | half-life [9]: 10.1 h | clearance [10]: 33.3 mL/min/kg | Vd [11]: 1.6 L/kg | Cmax [12]: 1.35 µM | Vd [13]: 1.32 L/kg | AUC at 24 h [14]: 19.5 µM·h | AUC at 24 h [15]: 2.4 µM·h | half-life [16]: 4.41 h | GI50 (MV4-11): 160 nM | bioavailability [17]: 26% | Tmax [18]: 3 min | Ki (CDK8/Cyclin C): 7 nM | Cmax [19]: 1.68 µM | Tmax [20]: 0.18 h | half-life [21]: 0.88 h | bioavailability [22]: 28%

Cc1ccsc1-c1cncc(Cl)c1N1CCC2(CCNC2=O)CC1
GI50 (MV4-11): 910 nM | Ki (CDK8/Cyclin C): 8 nM

Cn1ncc2cc(-c3cnc(N)c(Cl)c3N3CCC4(CCNC4=O)CC3)ccc21
GI50 (MV4-11): 50 nM

O=Cc1cscc1-c1cncc(Cl)c1N1CCC2(CCNC2=O)CC1
GI50 (MV4-11): 27100 nM | Ki (CDK8/Cyclin C): 845 nM

Cc1ccc(-c2cncc(Cl)c2N2CCC3(CCNC3=O)CC2)o1
GI50 (MV4-11): 4950 nM | Ki (CDK8/Cyclin C): 22 nM

O=C1NCCC12CCN(c1c(Cl)cncc1-c1ccc(CN3CCOCC3)s1)CC2
GI50 (MV4-11): 2960 nM | Ki (CDK8/Cyclin C): 32 nM

CC(=O)c1ccc(-c2cncc(Cl)c2N2CCC3(CCNC3=O)CC2)s1
GI50 (MV4-11): 1440 nM | Ki (CDK8/Cyclin C): 66 nM

Cc1cc(-c2cncc(Cl)c2N2CCC3(CCNC3=O)CC2)sc1C=O
GI50 (MV4-11): 2530 nM | Ki (CDK8/Cyclin C): 119 nM

CC(C)(C)OC(=O)N1CCN(Cc2ccc(-c3cncc(Cl)c3N3CCC4(CCNC4=O)CC3)s2)CC1
GI50 (MV4-11): 5150 nM | Ki (CDK8/Cyclin C): 46 nM

O=Cc1cc(-c2cncc(Cl)c2N2CCC3(CCNC3=O)CC2)cs1
GI50 (MV4-11): 730 nM | Ki (CDK8/Cyclin C): 52 nM

O=C1NCCC12CCN(c1c(Cl)cncc1-c1ccco1)CC2
GI50 (MV4-11): 940 nM | Ki (CDK8/Cyclin C): 26 nM

O=Cc1cc(-c2cncc(Cl)c2N2CCC3(CCNC3=O)CC2)co1
GI50 (MV4-11): 5150 nM | Ki (CDK8/Cyclin C): 185 nM

O=C1NCCC12CCN(c1c(Cl)cncc1-c1cnn(C(F)F)c1)CC2
GI50 (MV4-11): 6140 nM | Ki (CDK8/Cyclin C): 93 nM

O=C1NCCC12CCN(c1c(Cl)cncc1-c1ccc(-c3ccccc3)s1)CC2
Activity [23]: inactive | Activity [24]: inactive | Activity [25]: 62% | Activity [26]: 74% | Activity [27]: inactive | GI50 (MV4-11): 960 nM | Ki (CDK8/Cyclin C): 5 nM

O=C1NCCC12CCN(c1c(Cl)cncc1-c1cn[nH]c1)CC2
GI50 (MV4-11): 8520 nM | Ki (CDK8/Cyclin C): 254 nM

O=C1NCCC12CCN(c1c(Cl)cncc1-c1ccsc1)CC2
GI50 (MV4-11): 190 nM | Ki (CDK8/Cyclin C): 18 nM

O=C1NCCC12CCN(c1c(Cl)cncc1-c1ccc(CN3CCCCC3)s1)CC2
GI50 (MV4-11): 4010 nM | Ki (CDK8/Cyclin C): 106 nM

O=C1NCCC12CCN(c1c(Cl)cncc1-c1ccc(Cl)s1)CC2
GI50 (MV4-11): 560 nM | Ki (CDK8/Cyclin C): 14 nM

O=C1NCCC12CCN(c1c(Cl)cncc1-c1cccs1)CC2
GI50 (MV4-11): 480 nM | Ki (CDK8/Cyclin C): 10 nM

O=C1NCCC12CCN(c1c(Cl)cncc1-c1ccc(CN3CCCC3)s1)CC2
GI50 (MV4-11): 3370 nM | Ki (CDK8/Cyclin C): 132 nM

O=Cc1sccc1-c1cncc(Cl)c1N1CCC2(CCNC2=O)CC1
GI50 (MV4-11): 28700 nM | Ki (CDK8/Cyclin C): 1750 nM

Cn1cc(-c2cncc(Cl)c2N2CCC3(CCNC3=O)CC2)cn1
GI50 (MV4-11): 5530 nM | Ki (CDK8/Cyclin C): 230 nM

O=Cc1ccc(-c2cncc(Cl)c2N2CCC3(CCNC3=O)CC2)s1
GI50 (MV4-11): 750 nM | Ki (CDK8/Cyclin C): 67 nM

O=C1NCCC12CCN(c1c(Cl)cncc1-c1ccoc1)CC2
GI50 (MV4-11): 750 nM | Ki (CDK8/Cyclin C): 42 nM
